Results as given in ChEMBL document CHEMBL5058577, “EUbOPEN Chemogenomics Library 2 (Multiplex)” (2022).

Tested on: Fibroblast
Experiment: Multiplex assay against human fibroblast
Type: toxicity, cell-based
Outline: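 At seeding, live cells were stained with Hoechst33342, BioTracker Green Microtubule Cytoskeleton Dye, MitoTracker Red and Annexin V Alexa Fluor 680. After compound addition they were imaged on a CQ1 microscope at 37°C and 5% CO2, and CellPathfinder machine-learning gating sorted them into Hoechst high-intensity objects or normal cells, with normal cells further split into healthy, pyknosed or fragmented nuclei and pyknosed cells into mitotic or apoptotic. Tubulin, mitochondrial-mass and membrane-permeability phenotypes are given as per cents of cells with healthy nuclei.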

[1] = 12 h, 1 µM, compound concentration 1 uM, replicate 1
[2] = 12 h, 1 µM, compound concentration 1 uM, replicate 2
[3] = 12 h, 10 µM, compound concentration 10 uM, replicate 1
[4] = 12 h, 10 µM, compound concentration 10 uM, replicate 2
[5] = 24 h, 1 µM, compound concentration 1 uM, replicate 1
[6] = 24 h, 1 µM, compound concentration 1 uM, replicate 2
[7] = 24 h, 10 µM, compound concentration 10 uM, replicate 1
[8] = 24 h, 10 µM, compound concentration 10 uM, replicate 2
[9] = 48 h, 1 µM, compound concentration 1 uM, replicate 1
[10] = 48 h, 1 µM, compound concentration 1 uM, replicate 2
[11] = 48 h, 10 µM, compound concentration 10 uM, replicate 1
[12] = 48 h, 10 µM, compound concentration 10 uM, replicate 2

CN(C)C(=O)Cn1cc(-c2ccc(-c3nnc4ccccn34)cc2)cn1
Population Apoptotic (%) [1]: 57%
Population Fragmented Nuclei (%) [1]: 18%
Population Healthy Nuclei (%) [1]: 60%
Population Hoechst High Intensity Objects (%) [1]: 5%
Population Membrane Permeable-Phenotype (%) [1]: 1%
Population Mitochondria Different-Phenotype (%) [1]: 3%
Population Mitotic Cells (%) [1]: 42%
Population Normal (%) [1]: 94%
Population Pyknosed Nuclei (%) [1]: 21%
Population Tubulin-Different-Phenotype (%) [1]: 22%
Total Cell Count [1]: 139
Population Apoptotic (%) [2]: 55%
Population Fragmented Nuclei (%) [2]: 20%
Population Healthy Nuclei (%) [2]: 58%
Population Membrane Permeable-Phenotype (%) [2]: 7%
Population Mitochondria Different-Phenotype (%) [2]: 7%
Population Mitotic Cells (%) [2]: 44%
Population Pyknosed Nuclei (%) [2]: 20%
Population Tubulin-Different-Phenotype (%) [2]: 42%
Total Cell Count [2]: 152
Population Apoptotic (%) [3]: 52%
Population Fragmented Nuclei (%) [3]: 8%
Population Healthy Nuclei (%) [3]: 63%
Population Hoechst High Intensity Objects (%) [3]: 3%
Population Membrane Permeable-Phenotype (%) [3]: 0%
Population Mitochondria Different-Phenotype (%) [3]: 6%
Population Mitotic Cells (%) [3]: 47%
Population Normal (%) [3]: 96%
Population Pyknosed Nuclei (%) [3]: 28%
Population Tubulin-Different-Phenotype (%) [3]: 31%
Total Cell Count [3]: 140
Population Apoptotic (%) [4]: 39%
Population Fragmented Nuclei (%) [4]: 31%
Population Healthy Nuclei (%) [4]: 38%
Population Hoechst High Intensity Objects (%) [4]: 8%
Population Membrane Permeable-Phenotype (%) [4]: 15%
Population Mitochondria Different-Phenotype (%) [4]: 18%
Population Mitotic Cells (%) [4]: 60%
Population Normal (%) [4]: 91%
Population Pyknosed Nuclei (%) [4]: 29%
Population Tubulin-Different-Phenotype (%) [4]: 70%
Total Cell Count [4]: 123
Population Apoptotic (%) [5]: 56%
Population Fragmented Nuclei (%) [5]: 23%
Population Healthy Nuclei (%) [5]: 60%
Population Hoechst High Intensity Objects (%) [5]: 0%
Population Membrane Permeable-Phenotype (%) [5]: 2%
Population Mitochondria Different-Phenotype (%) [5]: 1%
Population Mitotic Cells (%) [5]: 43%
Population Normal (%) [5]: 99%
Population Pyknosed Nuclei (%) [5]: 16%
Population Tubulin-Different-Phenotype (%) [5]: 25%
Total Cell Count [5]: 144
Population Apoptotic (%) [6]: 54%
Population Hoechst High Intensity Objects (%) [6]: 4%
Population Membrane Permeable-Phenotype (%) [6]: 4%
Population Mitochondria Different-Phenotype (%) [6]: 3%
Population Mitotic Cells (%) [6]: 45%
Population Normal (%) [6]: 95%
Population Tubulin-Different-Phenotype (%) [6]: 41%
Total Cell Count [6]: 142
Population Apoptotic (%) [7]: 65%
Population Fragmented Nuclei (%) [7]: 10%
Population Healthy Nuclei (%) [7]: 65%
Population Hoechst High Intensity Objects (%) [7]: 5%
Population Membrane Permeable-Phenotype (%) [7]: 2%
Population Mitochondria Different-Phenotype (%) [7]: 5%
Population Mitotic Cells (%) [7]: 34%
Population Normal (%) [7]: 94%
Population Pyknosed Nuclei (%) [7]: 24%
Population Tubulin-Different-Phenotype (%) [7]: 25%
Total Cell Count [7]: 140
Population Apoptotic (%) [8]: 26%
Population Fragmented Nuclei (%) [8]: 36%
Population Healthy Nuclei (%) [8]: 40%
Population Hoechst High Intensity Objects (%) [8]: 9%
Population Membrane Permeable-Phenotype (%) [8]: 10%
Population Mitochondria Different-Phenotype (%) [8]: 6%
Population Mitotic Cells (%) [8]: 73%
Population Normal (%) [8]: 90%
Population Pyknosed Nuclei (%) [8]: 22%
Population Tubulin-Different-Phenotype (%) [8]: 71%
Total Cell Count [8]: 126
Population Apoptotic (%) [9]: 58%
Population Fragmented Nuclei (%) [9]: 22%
Population Healthy Nuclei (%) [9]: 61%
Population Hoechst High Intensity Objects (%) [9]: 1%
Population Membrane Permeable-Phenotype (%) [9]: 4%
Population Mitochondria Different-Phenotype (%) [9]: 4%
Population Mitotic Cells (%) [9]: 41%
Population Normal (%) [9]: 98%
Population Pyknosed Nuclei (%) [9]: 16%
Population Tubulin-Different-Phenotype (%) [9]: 29%
Total Cell Count [9]: 151
Population Apoptotic (%) [10]: 42%
Population Fragmented Nuclei (%) [10]: 28%
Population Healthy Nuclei (%) [10]: 52%
Population Hoechst High Intensity Objects (%) [10]: 5%
Population Membrane Permeable-Phenotype (%) [10]: 6%
Population Mitochondria Different-Phenotype (%) [10]: 2%
Population Mitotic Cells (%) [10]: 57%
Population Normal (%) [10]: 94%
Population Pyknosed Nuclei (%) [10]: 18%
Population Tubulin-Different-Phenotype (%) [10]: 46%
Total Cell Count [10]: 147
Population Apoptotic (%) [11]: 52%
Population Fragmented Nuclei (%) [11]: 16%
Population Healthy Nuclei (%) [11]: 66%
Population Hoechst High Intensity Objects (%) [11]: 2%
Population Membrane Permeable-Phenotype (%) [11]: 0%
Population Mitochondria Different-Phenotype (%) [11]: 2%
Population Mitotic Cells (%) [11]: 47%
Population Normal (%) [11]: 97%
Population Pyknosed Nuclei (%) [11]: 17%
Population Tubulin-Different-Phenotype (%) [11]: 38%
Total Cell Count [11]: 137
Population Apoptotic (%) [12]: 60%
Population Fragmented Nuclei (%) [12]: 44%
Population Healthy Nuclei (%) [12]: 47%
Population Hoechst High Intensity Objects (%) [12]: 3%
Population Membrane Permeable-Phenotype (%) [12]: 18%
Population Mitochondria Different-Phenotype (%) [12]: 8%
Population Mitotic Cells (%) [12]: 40%
Population Normal (%) [12]: 96%
Population Pyknosed Nuclei (%) [12]: 7%
Population Tubulin-Different-Phenotype (%) [12]: 73%
Total Cell Count [12]: 131
